From PubChem
Only some compounds are listed: those with a hit (about 12% of all), similar ones and a draw of the others.
Dynein cargo inh = inhibitors of GR-EGFP nuclear translocation, primary screen, dynein cargo transport inhibitor project, imaging, high-content, 3617.4 mouse cells. test concentration mostly 20 µM; stimulated with dexamethasone, 1 µM; hits give low values. z-score, hits read low. actives 0.47% (n = 220,000). AID 1381, 2008;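 active means plate z-score of nuclear minus cytoplasmic receptor signal below a set negative limit, without overly bright fluorescence or cell loss, cut at about -3.5 in these data, passing the limit was not always enough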;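 further: z-score of nuclear minus cytoplasmic ring GR-EGFP intensity difference per well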
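Buffer or medium – tet-free medium with charcoal-stripped serum · Signal – automated 10x imaging of fixed Hoechst-stained cells · Also added – dexamethasone agonist, 1.0 µM final, for 30 min · Incubation – induction 48 h, compound 1 h, agonist 30 min · Read-out – GR-EGFP nuclear translocation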
CHOP inhibitor = inhibitors of CHOP promoter induction, primary screen, cell-based, unfolded protein response, luciferase reporter; AID 2732, 2010; CHO-K1 CHOP-promoter luciferase, tunicamycin-induced, 15-18 h; inhibition, % at 10 µM; actives 3.8% (n = 220,000);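 active means compounds that reduced the stress-induced luciferase reporter signal by more than about 70% of percent inhibition, limit read from the data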;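 further: 0% = tunicamycin plus vehicle and 100% = wells without tunicamycin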
MT stabilize HCS = microtubule stabilizers in HeLa cells, primary screen, imaging, high-content imaging | actives 0.83% (n = 200,000) | HeLa tubulin immunostaining HCS, 24 h; share of cells brighter than vehicle mean+2SD | % tubulin-high responders, % at 10 µM;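 active means plate Z-score above 3 for both tubulin-high and condensed-nucleus cell shares, with cell loss under 80%, at 10 µM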;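 further: anti alpha tubulin signal scored within the nucleus-defined area of each cell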
bCat nuc transl = modulators of beta-catenin nuclear translocation, primary screen, imaging, HeLa cells, immunofluorescence, high-content; AID 1665, 2009; actives 0.3% (n = 190,000); nuclear translocation activity, % at 5 µM;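 active means nuclear translocation activity above 50% at 5 µM, with a well cell count of 50 or more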;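 further: per-cell ratio of nuclear to cytoplasmic median beta-catenin stain intensity; plate controls were DMSO negative control for no effect and GSK-3 inhibitor IX positive control for full effect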
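Signal – beta-catenin immunofluorescence imaging with DAPI · Test system – human HeLa cell line · Dosing – 5 µM primary single dose, 0.1% DMSO, 0.02–20 µM confirmation series · Measure – % activation, nuclear-to-cytoplasmic median beta-catenin signal ratio per cell · Incubation – 24 h compound exposure at 37°C, 5% CO2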
Autophagy HCS = autophagy modulators in MEF cells, primary screen, imaging, high-content, MEF GFP-LC3; MEF GFP-LC3 puncta imaging; test concentration mostly 10 µM; actives 0.98% (n = 190,000); calls only at 10 µM (by protocol);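 active means percentage of spot-positive cells more than 3 SD above its plate mean, without a fluorescence outlier flag or 80% toxicity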;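 further: spot-positive cell cutoff set from DMSO-treated cells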
Lmaj promast = Leishmania major promastigote growth inhibition, primary screen | Leishmania major promastigotes, resazurin fluorescence viability | inhibition, % at 10 µM | actives 9% (n = 200,000); in the data active means inhibition above about 50%;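 further: promastigotes grown with compound for 44 hours at 28 °C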
Active calls of the source: *; i = inactive; / = no result given.

SMILES	Dynein cargo inh	CHOP inhibitor	MT stabilize HCS	bCat nuc transl	Autophagy HCS	Lmaj promast
Oc1ccccc1CN1CCC(C(O)(c2ccccc2)c2ccccc2)CC1	0.43	13	4	-1	i	56*
O=C(Nc1cccc2cccnc12)c1cccnc1	-1.1	-1	4	0	i	24
CCN1C(=O)c2cccc3c(S(=O)(=O)NCc4cccnc4)ccc1c23	0.83	-66	1	0	i	70*
COc1ccc(-c2cc(CS(=O)(=O)c3ccccc3)on2)cc1	-0.18	-13	3	-6	i	-3
CC(=O)Nc1ccc(/C=N/N2CCCCC2)cc1	-0.6	-37	5	-1	i	1
CSc1ccc(/C=N/NC(=O)c2ccc(O)cc2)cc1	1	-15	4	3	i	96*
O=c1ccc2ccc(Oc3ccc([N+](=O)[O-])cc3[N+](=O)[O-])cc2o1	-2.8	-53	8	5	i	48
COCCN(C(=O)CCC(=O)Nc1cc(C)on1)C(C(=O)NC1CCCC1)c1ccccc1C (centres undefined)	0.15	7	2	0	i	-6
Cc1ccc(-c2cc(C(=O)N/N=C/c3c(C)nn(C)c3C)c3ccccc3n2)cc1C	1.2	-5	2	/	i	82*
Cc1cc(C(=O)COC(=O)c2ccc3c(c2)OCO3)c(C)n1CC1CCCO1 (centres undefined)	-0.55	2	4	1	i	1
Oc1ccc(-c2nccc(-c3ccc(Cl)cc3)n2)cc1	-0.072	39	5	0	i	14
COc1ccc(Br)cc1-c1nc(CCl)cs1	0.072	-13	3	-4	i	4
CCNc1nc(NC(C)(C)C)nc(N2CCCC2)n1	0.15	18	2	-1	i	80*
COc1ccc(CNC(=O)c2cccc(NC(=O)c3ccccc3)c2)cc1	-0.81	15	1	1	i	18
Cn1ccnc1SCC(=O)N1CCN(S(=O)(=O)c2ccccc2)CC1	-0.47	-1	1	-6	i	-3
COc1cc2c(cc1OC)CN(CC(=O)NC(=O)NC1CCCCC1)CC2	-0.64	1	4	0	i	0
Cc1ccc(Nc2nc(CSc3nnc(-c4cccnc4)n3-c3ccccc3F)cs2)cc1	-0.78	22	2	-4	i	89*
O=C(COC(=O)/C=C/c1ccc2c(c1)OCO2)NC1CC1	-0.53	33	2	2	i	27
O=C(CN1CCCC1)Nc1ccc(OCc2ccccc2)cc1	-0.8	15	4	0	i	-2
COc1ccc(OC)c(NC(=O)CNC(=O)Cn2c(C)cc3ccccc3c2=O)c1	-1.5	4	1	/	i	-5
CCOC(=O)C1=C(C)C2C3C(=O)N(c4ccccc4C)C(=O)C3C1(C)C1C(=O)N(c3ccccc3C)C(=O)C21 (centres undefined)	-0.7	33	3	-4	i	56*
COc1cc(CNC(C)(C)CO)cc(Br)c1OCc1ccc(Cl)cc1	-0.22	11	3	3	i	98*
CCN1C(=O)/C(=C/c2nc3ccccc3c(=O)[nH]2)c2ccccc21	0.78	-59	3	0	i	99*
CCCCNC(=S)Nc1cc([N+](=O)[O-])ccc1C	-0.068	-1	2	0	i	74*
Cc1cc(CC(C)C)n(-c2nc3ccccc3c(=O)n2OCC(=O)N(C)C)n1	-0.12	-7	2	2	i	-2
SMILES	Dynein cargo inh	CHOP inhibitor	MT stabilize HCS	bCat nuc transl	Autophagy HCS	Lmaj promast
COc1cc(CN2CCCC(CO)(Cc3cccc(Cl)c3)C2)cc2c1OCO2 (centres undefined)	0.25	28	3	0	i	73*
N/C(=N\N=C\c1ccc2c(c1)OCO2)SC1CC(=O)N(c2ccc(C(=O)O)cc2)C1=O (centres undefined)	-1.4	23	3	-5	i	-3
CCN(CCNC(=O)C1CCN(S(=O)(=O)c2c(C)noc2C)CC1)c1ccccc1	0.71	18	3	0	i	98*
CCn1c(=N)n(CC(=O)c2ccc(OC)cc2)c2ccccc21	0.97	15	4	-3	i	95*
COCCNS(=O)(=O)c1cc(C)c(C)cc1C	0.92	18	3	-3	i	-3
Cc1nn(C(C)(C)C)c(OC(=O)c2ccco2)c1Sc1ccccc1	1	75*	3	/	i	-2
Cc1ccc2[nH]c(CN3CCC(CO)(CC4CCCCO4)CC3)c(C)c2c1 (centres undefined)	-0.058	32	4	7	i	34
O=C(CN1C(=O)/C(=C\c2cccc(F)c2)Oc2ccccc21)N1CCN(c2ccccn2)CC1	-0.31	18	3	3	i	50*
COc1cc(/C=N/NC(=O)c2cccnc2)ccc1OS(=O)(=O)c1ccc(C)cc1	-0.32	-6	2	-2	i	-4
COc1ccc(NC(=O)c2nc[nH]c2C(=O)N[C@@H](CC(C)C)C(=O)OC(C)(C)C)cc1	-0.36	76*	/	-1	/	/
Cc1cc(C)n(-c2nnc3c4ccccc4n(C)c3n2)n1	-0.82	-13	/	0	/	/
COc1ccc(S(=O)(=O)N2CCN(Cc3cccc(Cl)c3)CC2)cc1	-0.82	38	2	3	i	1
OCCCNCc1ccc(Cl)cc1Cl	-0.16	1	3	0	i	11
CC(C)CCNC(=O)c1ccc(CSCc2cccc(F)c2)o1	-1.1	90*	1	/	i	-1
Cc1ccccc1-c1nc(CN2CCC(C(=O)NCCCN3CC(C)CC(C)C3)CC2)c(C)o1 (centres undefined)	-0.47	3	3	-3	i	76*
Cc1ccc(S(=O)(=O)N(C)c2ccc(N)cc2)cc1	-0.51	10	2	-4	i	-4
CC(/C=N/NC(=O)c1cc(-c2ccccc2)nc2ccccc12)=C\c1ccco1	-0.2	25	7	155*	i	98*
CN(Cc1cccs1)C(=O)/C=C/c1ccccc1[N+](=O)[O-]	-0.014	-7	2	4	i	3
COc1ccc(C[C@H]2c3cc(O)c(OC)cc3CC[N+]2(C)[O-])cc1O (some centres undefined)	-0.11	-11	/	-1	/	/
O=C(Cc1cccs1)Nc1nnc(SCc2ccc(C(F)(F)F)cc2)s1	0.34	52	4	-2	i	-8
Cc1ccccc1NC(=O)CCN1CCN(C/C=C/c2ccccc2)CC1	0.68	31	2	-3	i	88*
CCOC(=O)Cn1nnnc1CN(Cc1cccs1)Cc1cc2cc(C)ccc2[nH]c1=O	-1.2	10	2	3	i	2
